As usually defined, the IC50 is the concentration needed to halve the response being measured.

This test has as its target T1, Extracellular calcium-sensing receptor (Homo sapiens, UniProt P41180).
T1 sequence (P41180 whole entry): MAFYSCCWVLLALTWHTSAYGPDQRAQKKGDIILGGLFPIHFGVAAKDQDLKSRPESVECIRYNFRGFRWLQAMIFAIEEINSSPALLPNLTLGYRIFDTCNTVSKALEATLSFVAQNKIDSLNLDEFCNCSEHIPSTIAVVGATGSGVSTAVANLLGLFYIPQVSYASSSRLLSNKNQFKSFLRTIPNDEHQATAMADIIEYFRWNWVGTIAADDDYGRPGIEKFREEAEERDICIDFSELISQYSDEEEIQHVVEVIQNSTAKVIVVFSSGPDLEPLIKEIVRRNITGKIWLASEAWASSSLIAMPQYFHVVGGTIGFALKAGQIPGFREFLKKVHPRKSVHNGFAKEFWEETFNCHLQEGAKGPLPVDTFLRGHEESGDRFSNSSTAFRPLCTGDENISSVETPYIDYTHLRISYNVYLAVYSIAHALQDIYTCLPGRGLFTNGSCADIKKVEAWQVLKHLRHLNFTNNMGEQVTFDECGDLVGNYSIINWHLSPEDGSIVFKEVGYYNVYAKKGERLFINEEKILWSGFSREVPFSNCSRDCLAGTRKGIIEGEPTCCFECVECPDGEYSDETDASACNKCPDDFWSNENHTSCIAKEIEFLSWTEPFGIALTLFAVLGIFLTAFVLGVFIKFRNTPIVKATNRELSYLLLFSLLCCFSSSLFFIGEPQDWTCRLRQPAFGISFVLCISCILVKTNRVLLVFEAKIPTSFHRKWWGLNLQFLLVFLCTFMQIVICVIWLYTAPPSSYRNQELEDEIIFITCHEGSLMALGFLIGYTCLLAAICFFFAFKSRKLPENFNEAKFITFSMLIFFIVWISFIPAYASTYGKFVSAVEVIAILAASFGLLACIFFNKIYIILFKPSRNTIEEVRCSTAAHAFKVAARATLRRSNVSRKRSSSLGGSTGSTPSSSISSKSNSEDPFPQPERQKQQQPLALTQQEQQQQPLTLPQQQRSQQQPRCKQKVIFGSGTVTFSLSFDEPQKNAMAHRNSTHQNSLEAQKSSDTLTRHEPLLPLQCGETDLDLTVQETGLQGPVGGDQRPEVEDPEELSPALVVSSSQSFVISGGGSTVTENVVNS
The experiment in a line: Inhibitory concentration was evaluated for in vitro calcilytic activity against human calcium receptor. In short, it runs like this: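 HEK 293 4.0-7 cells stably expressing human CaR, loaded with fluo-3. Intracellular Ca2+ rise triggered by raising extracellular Ca2+ from 1.0 to 1.3 mM. Peak fluorescence normalized to the response without compound. Eight concentrations tested in duplicate, top concentration 30 µM. IC50 normalized to an internal reference standard run in parallel in each assay.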
`Cc1nc(-c2ccccc2O)n(CCc2cccc(F)c2)c(=O)c1C`: the 50% inhibitory concentration (IC50) worked out at 170 nM. Regarding `Cc1nc(-c2ccccc2O)n(CCc2cccc(F)c2)c(=O)c1C(C)C`, the concentration for half-maximal inhibition (IC50) is 95 nM. On to `Cc1cc(=O)n(CCc2ccccc2F)c(-c2ccccc2O)n1`, for which the IC50 came to 1600 nM. In the case of `CCc1c(C)nc(-c2ccccc2O)n(CCc2ccccc2F)c1=O`, the half-maximal inhibitory concentration (IC50) was 97 nM. Regarding `CCCc1c(C)nc(-c2ccccc2O)n(CCc2cccc(F)c2)c1=O`, the IC50 amounted to 140 nM. On to `Cc1cc(=O)n(CCc2cccc(F)c2)c(-c2ccccc2O)n1`, for which the half-inhibitory concentration (IC50) was found to be 1100 nM. In the case of `CCc1c(C)nc(-c2ccccc2O)n(CCc2ccccc2)c1=O`, the IC50 is 100 nM. For `O=c1c2c(nc(-c3ccccc3O)n1CCc1ccccc1)CCCC2`, the 50% inhibitory concentration (IC50) was 140 nM. With `O=c1c2c(nc(-c3ccccc3O)n1CCc1ccccc1)CCC2`, the half-maximal inhibitory concentration (IC50) came to 200 nM.

With `O=c1c2c(nc(-c3ccccc3O)n1CCc1cccc(F)c1)CCC2`, the IC50 was determined as 200 nM. As for `Cc1nc(-c2ccccc2O)n(CCc2ccccc2)c(=O)c1C`, the IC50 is 200 nM. For the compound `Cc1c(C(F)(F)F)nc(-c2ccccc2O)n(CCc2ccccc2)c1=O`, the half-maximal inhibitory concentration (IC50) worked out at 800 nM.

In the case of `Cc1cc(=O)n(CCc2ccccc2)c(-c2ccccc2O)n1`, the IC50 turned out to be 1900 nM.

The record behind these values is ChEMBL document CHEMBL1145248, “Design, new synthesis, and calcilytic activity of substituted 3H-pyrimidin-4-ones” (Bioorg Med Chem Lett, 2005).
